In paper PMC3065392 (Lipids, 2010):

Biological target: T1, ADRP (adipose differentiation-related protein) (Mus musculus, UniProt P43883)
T1 sequence (P43883 2-425): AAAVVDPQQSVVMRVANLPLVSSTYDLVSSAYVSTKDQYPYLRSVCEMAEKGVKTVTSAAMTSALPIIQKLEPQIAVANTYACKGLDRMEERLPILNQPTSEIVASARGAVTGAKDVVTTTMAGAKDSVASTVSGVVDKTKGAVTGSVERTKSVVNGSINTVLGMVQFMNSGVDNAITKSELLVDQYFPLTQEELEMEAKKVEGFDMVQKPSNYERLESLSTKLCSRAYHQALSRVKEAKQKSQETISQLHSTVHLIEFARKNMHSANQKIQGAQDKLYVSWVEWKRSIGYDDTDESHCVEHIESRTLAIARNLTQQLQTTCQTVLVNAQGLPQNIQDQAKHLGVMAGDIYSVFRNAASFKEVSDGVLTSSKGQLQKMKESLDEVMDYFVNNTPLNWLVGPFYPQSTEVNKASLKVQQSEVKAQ
Assay: fluorescence saturation binding titration, single-site fit
In short: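 Stepwise titration of the NBD-labelled lipid (NBD-sphingomyelin or NBD-phosphatidylcholine, 100 µM stock) into ADRP (180 nM) in 10 mM phosphate buffer, pH 7.4. After each addition, samples were mixed 3–4 min at 25°C and the NBD probe was excited; emission 490–600 nm was integrated and corrected for blank and background. Kd and Bmax come from a single-site fit of three independent measurements (mean ± SE).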

Compound	Kd
CCCCCCCCCCCCCCCC(=O)OC[C@H](COP(=O)([O-])OCC[N+](C)(C)C)OC(=O)CCCCCNc1ccc([N+](=O)[O-])c2nonc12 [NBD-phosphatidylcholine, 2-(6-(7-nitrobenz-2-oxa-1,3-diazol-4-yl)amino)hexanoyl-1-hexadecanoyl-sn-glycero-3-phosphocholine]	15 ± 3 nM
CCCCCCCCCCCCC/C=C/[C@@H](O)[C@H](COP(=O)([O-])OCC[N+](C)(C)C)NC(=O)CCCCCNc1ccc([N+](=O)[O-])c2nonc12 [NBD-sphingomyelin, 6-((N-(7-nitrobenz-2-oxa-1,3-diazol-4-yl)amino)-hexanoyl)sphingosyl-phosphocholine]	257 ± 64 nM
